# The list is not random: actives were taken first. Their share in the collection is about 2.7%.
# PAFAH1B3 FP inh – blocks human PAF acetylhydrolase 1B catalytic subunit 3; Q15102; recombinant PAFAH1B3, FP-rhodamine probe, fluorescence polarization; inhibition, % at 3.39 µM; 0.28% of 340,000 active;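 active = inhibition above the screen-wide average of all tested compounds plus 3 SD, cut at about 25% in these data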;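 note: 0% = enzyme with DMSO only and 100% = wells lacking PAFAH1B3 protein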
# RBBP9 inh – inhibitors of human serine hydrolase RBBP9; inhibition, % at 7.94 µM; 0.2% of 220,000 active; AID 1515; recombinant RBBP9, FP-Rh probe fluorescence polarization;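 active = inhibition above the campaign mean of all tested compounds plus 3 SD, cut at about 14% in these data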;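 note: plate controls were DMSO wells with RBBP9 for no effect and wells lacking RBBP9 protein for full effect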
# Target sequence (O75884 whole entry, looked up): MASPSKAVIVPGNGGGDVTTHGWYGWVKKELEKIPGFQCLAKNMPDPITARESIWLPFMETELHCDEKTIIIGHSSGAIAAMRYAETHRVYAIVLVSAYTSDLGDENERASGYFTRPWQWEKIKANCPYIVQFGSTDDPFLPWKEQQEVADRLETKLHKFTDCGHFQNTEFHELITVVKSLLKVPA
#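 Test system: recombinant human RBBP9; Timing: 30 min then 45 min, 25 °C; Detection: fluorescence polarization; Control set: RBBP9 with DMSO as uninhibited control, no-protein wells as full inhibition; Compound dosing: one concentration, 7.94 µM nominal, 0.794% DMSO; Probe or stimulus: FP-Rh activity-based probe, 375 nM before mixing.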
# PAFAH1B2 FP inh – inhibitors of human PAFAH1B2; P68402; recombinant PAFAH1B2, FP-rhodamine activity probe, fluorescence polarization; 1.2% of 340,000 active; inhibition, % at 3.39 µM;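 active = inhibition above the mean of all tested compounds plus 3 SD, cut at about 24% in these data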;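 note: 0% = enzyme with DMSO and 100% = wells lacking PAFAH1B2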
# PAFAH2 inh – PAFAH2 (human) inhibition; Q99487; recombinant PAFAH2, FP-rhodamine activity probe, fluorescence polarization; inhibition, % at 3.39 µM; 0.99% of 340,000 active;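 active = inhibition above the mean over all tested compounds plus 3 SD, cut at about 30% in these data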;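 note: inhibitors block probe labeling of enzyme so polarization drops; 0% = enzyme with DMSO and 100% = wells lacking PAFAH2 protein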
# pPAFAH inh – pPAFAH (human) enzyme inhibition; Q13093; AID 463082; 1.5% of 330,000 active; inhibition, % at 3.39 µM; recombinant pPAFAH, FP-rhodamine probe fluorescence polarization;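 active = inhibition above the mean inhibition across the screen plus 3 SD, cut at about 25% in these data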;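 note: inhibitors block binding of the rhodamine activity-based probe so polarization drops; 0% = enzyme with DMSO and 100% = wells lacking pPAFAH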
# Target sequence (Q13093 whole entry, looked up): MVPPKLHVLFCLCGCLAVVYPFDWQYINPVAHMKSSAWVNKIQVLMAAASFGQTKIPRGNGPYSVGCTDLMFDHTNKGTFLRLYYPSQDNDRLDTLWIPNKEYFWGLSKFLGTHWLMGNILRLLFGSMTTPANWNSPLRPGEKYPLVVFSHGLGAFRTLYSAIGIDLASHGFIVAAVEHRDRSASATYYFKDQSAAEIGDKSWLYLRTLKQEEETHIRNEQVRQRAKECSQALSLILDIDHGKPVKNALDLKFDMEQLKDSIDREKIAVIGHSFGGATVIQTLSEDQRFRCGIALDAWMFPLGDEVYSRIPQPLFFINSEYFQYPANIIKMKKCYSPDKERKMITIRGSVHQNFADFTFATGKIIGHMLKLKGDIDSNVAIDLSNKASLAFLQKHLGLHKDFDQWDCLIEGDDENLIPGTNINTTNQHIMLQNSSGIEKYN
# PAFAH2 confirm – PAFAH2 (human) inhibition, confirmed. shares compounds with PAFAH2 inh. recombinant PAFAH2, FP-rhodamine activity probe, fluorescence polarization. inhibition, % at 3.39 µM. 65% of 2,300 active. AID 493030;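 active = mean inhibition over three repeats above a set limit taken from the earlier primary screen, cut at about 30% in these data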;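 note: inhibitor blocks binding of rhodamine activity probe so polarization falls; 0% = enzyme with DMSO and 100% = wells lacking PAFAH2 protein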
# PAFAH1B3 conf FP – PAFAH1B3 (human) inhibition, confirmed. shares compounds with PAFAH1B3 FP inh. recombinant PAFAH1B3, FP-Rh activity-based probe, fluorescence polarization. inhibition, % at 3.39 µM. 30% of 390 active. AID 493032;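 active = average inhibition over triplicate runs above the hit cutoff set in the earlier primary screen, cut at about 25% in these data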;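 note: 0% = enzyme with DMSO and 100% = wells lacking PAFAH1B3 protein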
# * marks the source's active call; other numbers are inactive results; / = no result shown.
SMILES,PAFAH1B3 FP inh,RBBP9 inh,PAFAH1B2 FP inh,PAFAH2 inh,pPAFAH inh,PAFAH2 confirm,others
C(=C\c1ccccc1)/CN1CCN(Cc2nc(Cc3ccccc3)no2)CC1,-1,-6,-2,9,11,/,
CCCN1CCN(C(=O)c2oc3c(Cl)cccc3c2C)CC1,4,/,-3,-5,3,/,
COc1ccc(CS(=O)(=O)CC(C)(O)c2ccccc2)cc1 (stereo not given),6,/,0,3,4,/,
COc1cc(/C=N/NC(=S)N/N=C/c2cc(OC)c(OC)c(OC)c2)cc(OC)c1OC,11,-17,-6,-3,10,/,
COC(=O)c1ccc(CNCC(O)COc2ccc(-c3ccccc3)cc2)cc1 (stereo not given),-3,/,1,-13,-2,/,
COCCCNC(=O)c1ccc(CS(=O)(=O)c2ccc(Br)cc2)o1,29*,-7,-4,10,-4,/,PAFAH1B3 conf FP=8
CC(=C1C(=O)c2ccccc2C1=O)N1CCc2ccccc2C1,27*,-5,2,4,2,/,PAFAH1B3 conf FP=9
O=C(COC(=O)c1ccc2ncsc2c1)Nc1ccc(OC(F)(F)F)cc1,-1,/,0,73*,-10,70*,
CCc1cccc2c(N=O)c(O)[nH]c12,28*,0,12,11,10,/,PAFAH1B3 conf FP=24
C=CC[C@H](CC(=O)NCCO)C(=O)N[C@H](COC(=O)[C@H](CC=C)CC(=O)OC(C)(C)C)Cc1c[nH]c2ccccc12,5,/,5,9,-1,/,
CN(CC1CCCO1)S(=O)(=O)c1ccc(C(=O)Nc2nnc(-c3ccccc3)o2)cc1 (stereo not given),8,/,6,-1,7,/,
Cc1ccc(S(=O)(=O)CCC(=O)OC(C)c2nnc(-c3cccs3)o2)cc1 (stereo not given),4,/,1,-3,3,/,
Cc1[nH]n(-c2ccccc2)c(=O)c1N=Nc1c(O)cc(S(=O)(=O)N(C)C)c2ccccc12,27*,/,16,22,22,/,PAFAH1B3 conf FP=11
O=C(N/N=C/c1ccccc1O)NC12CC3CC(CC(C3)C1)C2,26*,/,6,5,5,/,PAFAH1B3 conf FP=21
CC(=O)SC(C)CC(=O)NCc1ccccc1 (stereo not given),0,2,1,-7,-2,/,
COc1ccc(/C=C/C(=O)OCC(=O)NCCC2=CCCCC2)cc1S(=O)(=O)N1CCOCC1,0,-1,-2,65*,-2,44*,
CCN(CC(=O)Nc1c(F)cccc1F)C(=O)c1cc(S(=O)(=O)NCc2ccccc2)ccc1C,3,/,8,0,-1,/,
Nc1ccc(S(=O)(=O)Nc2nccs2)cc1N=Nc1ccccc1[N+](=O)[O-],21,/,14,54*,/,37*,
O=C(COC(=O)C12CC3CC(CC(O)(C3)C1)C2)Nc1ccc(OC(F)F)cc1,10,/,4,45*,/,29,
C=C(C)COc1ccc2c(C)c(C)c(=O)oc2c1OCC(=C)C,4,-1,3,38*,9,40*,
COc1cc(/C=N/NC(=O)C(Cc2c[nH]c3ccccc23)NC(=O)OCC(C)C)cc([N+](=O)[O-])c1OCc1ccccc1 (stereo not given),1,-10,4,-1,5,/,
O=C(COC(=O)/C=C/c1ccc(F)cc1)Nc1ccc(Cl)cn1,7,-5,-2,30*,2,22,
COc1ccc(/C=N/NC(=O)c2ccccc2O)cc1Cn1cc([N+](=O)[O-])cn1,6,-10,-4,1,3,/,
Cc1ccc(C)c(NS(=O)(=O)c2ccc3[nH]c(=O)[nH]c3c2)c1,5,2,2,-9,11,/,
O=C(Nc1cccc(S(=O)(=O)N2CCOCC2)c1)C1=NN(c2ccccc2)C(=O)CC1,-1,/,4,5,1,/,
SMILES,PAFAH1B3 FP inh,RBBP9 inh,PAFAH1B2 FP inh,PAFAH2 inh,pPAFAH inh,PAFAH2 confirm,others
CCCn1c(CCC(=O)O)ccc1-c1ccc(OC)cc1,13,-3,0,10,20,/,
COc1ccc(/C=C/C(=O)NC(=S)Nc2cc([N+](=O)[O-])ccc2O)cc1OC,35*,7,18,9,18,/,PAFAH1B3 conf FP=31*
O=C(OCc1nnc(-c2ccccc2Br)o1)c1ccco1,-4,/,9,53*,13,50*,
Cc1ccc(C(=O)OCC(=O)NC2CCCC(C)C2C)cc1S(=O)(=O)N1CCCCC1 (stereo not given),9,/,4,39*,13,16,
C=CCn1c(N)c(C(=O)NCC2CCCO2)c2nc3ccccc3nc21 (stereo not given),26*,-9,5,-3,11,/,PAFAH1B3 conf FP=7
O=C(COC(=O)/C=C/c1cccs1)Nc1ccc(F)cc1,6,/,2,82*,7,82*,
O=C(COC(=O)c1ccc(O)cc1)Nc1cc(S(=O)(=O)N2CCOCC2)ccc1Cl,-2,/,3,65*,5,54*,
N/C(CCS(=O)(=O)c1ccc(Cl)cc1)=N\OC(=O)c1ccc(Cl)cc1,-1,-8,1,22,6,/,
N/C(=N\OC(=O)CCCc1ccccc1)c1ccccc1,10,/,11,-1,3,/,
O=C(COC(=O)/C=C/c1ccc(C(F)(F)F)cc1)NC1CC1,5,/,3,18,-1,/,
COc1ccc(N(C(=O)c2ccc(F)cc2)C2=CC3CCC(C2)N3C)cc1 (stereo not given),0,6,4,6,0,/,
O=C(COC(=O)c1ccc(O)cc1)Nc1ccc2c(c1)OCO2,4,/,2,89*,11,81*,
Cn1ccc(C(=O)OCC(=O)Nc2ccccc2)n1,7,/,1,73*,/,78*,
COc1cc(C(=O)N/N=C/c2cn(Cc3cccc(F)c3)c3ccccc23)ccc1O,34*,/,10,-14,/,/,PAFAH1B3 conf FP=18
CC(C)(C)c1cc(NC(=O)COC(=O)c2nccnc2N)n(-c2ccccc2)n1,7,/,0,1,0,/,
CC(C)C(Cl)=NOC(=O)Nc1ccc(S(N)(=O)=O)cc1,6,/,8,47*,/,39*,
Cn1cccc1/C=N/N1CCN(c2ccccc2)CC1,0,-1,5,2,2,/,
O=C(COC(=O)/C=C/c1ccc(F)cc1)NCC1CCCO1 (stereo not given),15,/,1,38*,2,26,
COc1cc(C(=O)OCC(=O)c2c[nH]c3ccccc23)ccc1OCC(=O)N1CCOCC1,-5,1,4,34*,-11,20,
O=C(CCC1CCCCC1)N1CCN(Cc2ccc3c(c2)OCO3)CC1,1,-7,1,-2,6,/,
Cc1cc(NC(=O)CCS(=O)(=O)c2nc(-c3ccccc3)cc(C(F)(F)F)n2)no1,4,/,6,-3,13,/,
Cc1ccc(-n2c(C)cc(C(=O)NS(=O)(=O)c3ccc(C)cc3)c2C)cc1,52*,-5,9,2,10,/,PAFAH1B3 conf FP=36*
CCC1(c2ccc(F)cc2)NC(=O)N(CC(=O)N2CCN(C(=O)c3cccs3)CC2)C1=O (stereo not given),1,/,2,-1,/,/,
CN(C)c1ccc(C(=O)OCc2ccc(Br)cc2)cc1,-2,-5,12,34*,10,35*,
